Results from ChEMBL document CHEMBL5150021, “Identification of 5-(Aryl/Heteroaryl)amino-4-quinolones as Potent Membrane-Disrupting Agents to Combat Antibiotic-Resistant Gram-Positive Bacteria” (J Med Chem, 2022).
In brackets after ≈: the same amount, converted by molar mass. Activity calls are given as the source filed them. The rule behind the calls is not given here.

What was measured:
Staphylococcus aureus [1] = experiment: Antibacterial activity against methicillin resistant Staphylococcus aureus FPR3757 assessed as inhibition of bacterial growth incubated for 24 hrs by CLSI based method; type: functional; conditions: read-out: MIC100
Procedure, shortened: (§1)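 It was mixed 1:1 with twofold serial compound dilutions and incubated stationary at 37 °C for 24 h. MIC was the lowest concentration giving complete inhibition of observable growth, with an oxacillin control.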

Staphylococcus aureus [2] = experiment: Antibacterial activity against methicillin resistant Staphylococcus aureus assessed as inhibition of bacterial growth incubated for 15 hrs by CLSI based broth microdilution method; type: functional
[3] = Cmax in CD-1 mouse at 10 mg/kg, po administered as single dose and measured for 24 hrs by LC-MS/MS analysis; type: ADME, organism-based; design: time 24 hrs, dose 10 mg/kg, route po; conditions: in vivo
Staphylococcus aureus [4] = experiment: Antibacterial activity against methicillin-resistant Staphylococcus aureus MW2 assessed as inhibition of bacterial growth incubated for 24 hrs by CLSI based method; type: functional
Procedure, shortened: (§2)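 Broth microdilution per CLSI. Equal volume of twofold serial compound dilutions added. Incubated stationary at 37 °C for 24 h. MIC taken as lowest concentration giving complete inhibition of visible growth. Oxacillin control for Gram-positives, ceftriaxone for Gram-negatives.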

[5] = Oral bioavailability in CD-1 mouse at 10 mg/kg administered as single dose and measured for 24 hrs by LC-MS/MS analysis; type: ADME, organism-based; conditions: in vivo
Procedure, shortened: (§3)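 Six-week-old female CD-1 mice (n = 3 per route). Dosing: single 0.5 mg/kg i.v. in 5% DMA/95% (4% Cremophor EL), or 10 mg/kg oral gavage in 5% DMA/60% PEG 300/35% D5W. Tail-vein blood is collected to 24 h into K2EDTA, and plasma is analysed by LC-MS/MS. Parameters come from noncompartmental analysis.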

Cell membrane [6] = experiment: Induction of cell membrane damage in Staphylococcus aureus USA300 assessed as membrane wrinkling at 1 times MIC measured after 1 hrs by TEM analysis
Procedure, shortened: (§4)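 Fixed in glutaraldehyde/paraformaldehyde in cacodylate pH 7.4, post-fixed with osmium tetroxide, stained with uranyl acetate, resin-embedded, thin-sectioned and imaged by TEM.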

[7] = Cytotoxicity against sheep erythrocytes assessed as reduction in cell viability; type: toxicity, cell-based, Ovis aries, Erythrocyte
Procedure, shortened: (§5)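 4% sheep erythrocytes mixed 1:1 with twofold serial compound dilutions in PBS, incubated stationary 1 h at 37 °C, then centrifuged at 500g for 5 min. Supernatant A540 is measured and percent hemolysis is calculated relative to DMSO vehicle (0%) and Triton X-100 (100%). Triplicate, mean ± SD.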

Cell membrane [8] = experiment: Induction of cell membrane damage in Staphylococcus aureus USA300 assessed as bulging of the septum at 1 times MIC measured after 1 hrs by TEM analysis; procedure, shortened: as §4
Cell membrane [9] = experiment: Induction of cell membrane damage in Staphylococcus aureus USA300 assessed as mesosome-like membrane inclusions at 1 times MIC measured after 1 hrs by TEM analysis; procedure, shortened: as §4
Staphylococcus aureus [10] = experiment: Antibacterial activity against methicillin-resistant Staphylococcus aureus N315 assessed as inhibition of bacterial growth incubated for 24 hrs by CLSI based method; type: functional; procedure, shortened: as §2
Staphylococcus aureus [11] = experiment: microbe, parasite or virus in culture; conditions: USA300 FPR3757, 24 h
Enterococcus faecalis [12] = experiment: Antibacterial activity against Enterococcus faecalis DHMC #1 assessed as inhibition of bacterial growth incubated for 24 hrs by CLSI based method; type: functional; procedure, shortened: as §2
Staphylococcus aureus [13] = experiment: Antibacterial activity against methicillin-resistant Staphylococcus aureus COL assessed as inhibition of bacterial growth incubated for 24 hrs by CLSI based method; type: functional; procedure, shortened: as §2
Vero [14] = experiment: Cytotoxicity against African green monkey Vero cells assessed as increase in LDH release at 30 uM incubated for 24 hrs relative to control; type: toxicity, cell-based; conditions: chlorocebus sabaeus
Procedure, shortened: (§6)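 Confluent Vero cells (maintained in RPMI 1640 + 10% FBS, 37 °C, 5% CO2) exposed to compound at 0.47–30 μM (twofold dilutions) in serum-free medium for 24 h at 37 °C. LDH in supernatant is measured colorimetrically at 490 nm and expressed as percent of 2% detergent positive control.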

Staphylococcus aureus [15] = experiment: Antibacterial activity against methicillin-resistant Staphylococcus aureus NRS71 assessed as inhibition of bacterial growth incubated for 24 hrs by CLSI based method; type: functional; procedure, shortened: as §2
[16] = Volume of distribution in CD-1 mouse at 0.5 mg/kg, iv administered as single dose and measured for 24 hrs by LC-MS/MS analysis; type: ADME, organism-based; conditions: in vivo; procedure, shortened: as §3
Erythrocyte = experiment: Hemolytic activity in sheep erythrocytes at 32 ug/ml incubated for 1 hr; type: toxicity, cell-based, Ovis aries; conditions: dose 32 µg/ml; procedure, shortened: as §5
Staphylococcus aureus [17] = experiment: Antibacterial activity against methicillin resistant Staphylococcus aureus FPR3757 assessed as inhibition of bacterial growth incubated for 24 hrs in presence of 10% mouse serum by CLSI based method; type: functional
Procedure, shortened: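 CLSI broth microdilution against MRSA FPR3757 (USA300) in Mueller–Hinton broth supplemented with 10% serum (fetal bovine or mouse). Inoculum 10⁶ CFU/mL with twofold serial compound dilutions, stationary incubation at 37 °C for 24 h. MIC read as lowest concentration with complete inhibition of visible growth.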

Staphylococcus aureus [18] = experiment: Antibacterial activity against community-associated methicillin-resistant Staphylococcus aureus USA300 FPR3757 assessed as inhibition of bacterial growth incubated for 24 hrs by CLSI based method; type: functional; procedure, shortened: as §1
Enterobacter cloacae = experiment: Antibacterial activity against Enterobacter cloacae ND-21 assessed as inhibition of bacterial growth incubated for 24 hrs by CLSI based method; type: functional; procedure, shortened: as §2
Enterococcus faecalis [19] = experiment: Antibacterial activity against Enterococcus faecalis ATCC700802 assessed as inhibition of bacterial growth incubated for 24 hrs by CLSI based method; type: functional; procedure, shortened: as §2
Klebsiella pneumoniae = experiment: Antibacterial activity against Klebsiella pneumoniae 7117 assessed as inhibition of bacterial growth incubated for 24 hrs by CLSI based method; type: functional; procedure, shortened: as §2
Escherichia coli = experiment: Antibacterial activity against Escherichia coli DHMC-1 assessed as inhibition of bacterial growth incubated for 24 hrs by CLSI based method; type: functional; procedure, shortened: as §2
[20] = test system: Staphylococcus epidermidis; experiment: Antibacterial activity against Staphylococcus epidermidis NIF104003 assessed as inhibition of bacterial growth incubated for 24 hrs by CLSI based method; type: functional; procedure, shortened: as §2
[21] = AUC (0 to 24 hrs) in CD-1 mouse at 10 mg/kg, po administered as single dose and measured for 24 hrs by LC-MS/MS analysis; type: ADME, organism-based; design: time 24 hrs, dose 10 mg/kg, route po; conditions: in vivo
[22] = test system: Staphylococcus epidermidis; experiment: Antibacterial activity against Staphylococcus epidermidis NIF104008 assessed as inhibition of bacterial growth incubated for 24 hrs by CLSI based method; type: functional; procedure, shortened: as §2
Candida albicans = experiment: Antifungal activity against Candida albicans SC5314 assessed as inhibition of bacterial growth incubated for 24 hrs by CLSI based method; type: functional
Procedure, shortened: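 Broth microdilution per CLSI. It is mixed 1:1 with twofold serial compound dilutions and incubated stationary at 35 °C for 24 h. MIC is read as the lowest concentration with no observable growth.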

[23] = Half life in CD-1 mouse at 0.5 mg/kg, iv administered as single dose and measured for 24 hrs by LC-MS/MS analysis; type: ADME, organism-based; conditions: in vivo; procedure, shortened: as §3
Cell membrane [24] = experiment: Induction of cell membrane damage in Staphylococcus aureus USA300 assessed as cross-wall-septum formation with reduced splitting at 1 times MIC measured after 10 mins by TEM analysis; type: subcellular
[25] = Protein binding in human plasma at […] incubated for 4 hrs under shaking condition by LC-MS/MS based equilibrium dialysis method; type: ADME, cell-free
Procedure, shortened: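 Rapid equilibrium dialysis (8k MWCO). Compound is spiked into human plasma at 10 μg/mL and dialysed against DPBS pH 7.4 with shaking for 4 h at 37 °C. Matrices are matched, proteins precipitated with methanol containing internal standard, and both chambers quantified by LC-MS/MS against a calibration curve. Percent free and bound are calculated from chamber concentrations.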

Enterococcus faecium [26] = experiment: Antibacterial activity against Enterococcus faecium DHMC #1 assessed as inhibition of bacterial growth incubated for 24 hrs by CLSI based method; type: functional; procedure, shortened: as §2
[27] = AUC (0 to 24 hrs) in CD-1 mouse at 0.5 mg/kg, iv administered as single dose and measured for 24 hrs by LC-MS/MS analysis; type: ADME, organism-based; design: time 24 hrs, dose 0.5 mg/kg, route iv; conditions: in vivo
Procedure, shortened: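 Six-week-old female CD-1 mice (20–25 g; n = 3) received one intravenous injection at 0.5 mg/kg in 5% DMA:95% (4% Cremophor EL). […] Plasma was stored at −80 °C and quantified by LC-MS/MS. AUC came from noncompartmental analysis, reported as mean ± SD.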

[28] = Kinetic aqueous solubility of the compound in DPBS at pH 7.4 at 100 ug/ml measured after 6 hrs by LC-MS/MS analysis; type: physicochemical; conditions: buffer, pH 7.4, 6 h, dose 100 µg/ml
Enterococcus faecium [29] = experiment: Antibacterial activity against Enterococcus faecium ATCC19579 assessed as inhibition of bacterial growth incubated for 24 hrs by CLSI based method; type: functional; procedure, shortened: as §2
Vero [30] = experiment: Cytotoxicity against African green monkey Vero cells assessed as increase in LDH release at 0.47 to 30 uM incubated for 24 hrs; type: toxicity, cell-based; conditions: chlorocebus sabaeus, dose 0.47-30 µM; procedure, shortened: as §6

Q: For `Oc1cc(C(F)(F)F)nc2c(OC(F)(F)F)cccc12`, which MIC (Staphylococcus aureus [1]) is on record?
A: 5 µg/mL (≈ 16.8 µM)

Q: What about the MIC (Staphylococcus aureus [2]) of the same compound?
A: 8 µg/mL (≈ 26.9 µM)

Q: For `O=c1cc(C(F)(F)F)[nH]c2cc(C(F)(F)F)cc(Nc3ccc(C(F)(F)F)cn3)c12`, which Cmax [3] is on record?
A: 3100 ng/mL

Q: And the MIC (Staphylococcus aureus [4])?
A: < 0.06 µg/mL

Q: What about the F [5] of the same compound?
A: 51.6%

Q: What about the Activity (Cell membrane [6]) of the same compound?
A: Active

Q: What about the CC50 [7] of the same compound?
A: > 32 µg/mL

Q: And the Activity (Cell membrane [8])?
A: Active

Q: What about the Activity (Cell membrane [9]) of the same compound?
A: Active

Q: What about the MIC (Staphylococcus aureus [10]) of the same compound?
A: < 0.06 µg/mL

Q: And the MBC (Staphylococcus aureus [11])?
A: 2 µg/mL (≈ 4.53 µM)

Q: And the MIC (Enterococcus faecalis [12])?
A: 2 µg/mL (≈ 4.53 µM)

Q: What about the MIC (Staphylococcus aureus [13]) of the same compound?
A: < 0.06 µg/mL

Q: What about the Activity (Vero [14]) of the same compound?
A: 20%

Q: What about the MIC (Staphylococcus aureus [15]) of the same compound?
A: < 0.06 µg/mL

Q: What about the Vd [16] of the same compound?
A: 322 mL/kg

Q: What about the Activity (Erythrocyte) of the same compound?
A: Non-Toxic

Q: What about the MIC (Staphylococcus aureus [17]) of the same compound?
A: 4 µg/mL

Q: What about the MIC (Staphylococcus aureus [18]) of the same compound?
A: 0.0625 µg/mL (≈ 0.142 µM)

Q: And the MIC (Enterobacter cloacae)?
A: > 128 µg/mL

Q: What about the MIC (Enterococcus faecalis [19]) of the same compound?
A: 2 µg/mL (≈ 4.53 µM)

Q: And the MIC (Klebsiella pneumoniae)?
A: > 128 µg/mL

Q: And the MIC (Escherichia coli)?
A: > 128 µg/mL

Q: What about the MIC [20] of the same compound?
A: < 0.06 µg/mL

Q: And the MIC (Staphylococcus aureus [1])?
A: < 0.0625 µg/mL

Q: And the AUC [21]?
A: 43300 ng·h/mL

Q: And the MIC [22]?
A: < 0.06 µg/mL

Q: What about the MIC (Candida albicans) of the same compound?
A: 256 µg/mL (≈ 580 µM)

Q: What about the t1/2 [23] of the same compound?
A: 1.88 h

Q: What about the Activity (Cell membrane [24]) of the same compound?
A: Active

Q: What about the PPB [25] of the same compound?
A: 99.7%

Q: And the MIC (Enterococcus faecium [26])?
A: 2 µg/mL (≈ 4.53 µM)

Q: And the AUC [27]?
A: 4200 ng·h/mL

Q: And the Kinetic_solubility [28]?
A: 2.4 µg/mL

Q: And the MIC (Enterococcus faecium [29])?
A: < 0.06 µg/mL

Q: What about the Activity (Vero [30]) of the same compound?
A: Non-Toxic
